An excerpt weighted towards active compounds, which were near 2.6% of everything screened.
rCAG RNA binder = molecules binding r(CAG) RNA repeats. AID 651821. r(CAG) RNA repeat, TO-PRO-1 dye displacement fluorescence. hit rate 1.3% among 370,000. inhibition, % at 3 µM;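 active means inhibition above the plate cutoff, the mean of all test compounds on that plate plus 3 SD, cut at about 35% in these data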;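 further: higher means more dye released from RNA so lower well fluorescence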
Rev-erbA mod = Rev-erb alpha (human) modulation. P20393. Rev-erbα–FITC-DNA binding, fluorescence polarization, 90 min. activity, % at 10 µM. hit rate 0.79% among 370,000. AID 1259318;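 active means activity above about 14%, limit read from the data; passing the limit was not always enough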
NR2E3 ag-1 = agonists of human nuclear receptor NR2E3. Q9Y5X4. GST-NR2E3/biotin-RetCOR TR-FRET, 1536-well. inhibition of corepressor binding, % at 4.78 µM. hit rate 0.12% among 320,000;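 active means percent inhibition above the cutoff of mean plus 3 SD of all tested compounds, set per screening campaign, cut at about 20% in these data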
Target sequence (Q9Y5X4 whole entry, looked up): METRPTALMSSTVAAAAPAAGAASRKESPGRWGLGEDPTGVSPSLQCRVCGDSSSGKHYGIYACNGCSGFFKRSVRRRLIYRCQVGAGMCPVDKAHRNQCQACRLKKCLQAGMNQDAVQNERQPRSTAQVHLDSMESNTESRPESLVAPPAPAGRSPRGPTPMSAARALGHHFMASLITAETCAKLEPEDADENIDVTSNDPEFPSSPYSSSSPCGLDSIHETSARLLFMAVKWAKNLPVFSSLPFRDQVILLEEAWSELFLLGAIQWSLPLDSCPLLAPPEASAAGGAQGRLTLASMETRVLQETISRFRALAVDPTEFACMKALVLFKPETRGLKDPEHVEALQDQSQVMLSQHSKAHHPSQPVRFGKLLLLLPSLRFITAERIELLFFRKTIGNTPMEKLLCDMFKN
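System: GST-tagged NR2E3 plus biotinylated RetCOR corepressor; Buffer or medium: pH 7.5 Tris-based buffer; Probe or stimulus: RetCOR corepressor, biotinylated, 7 nM; Doses: compound at 4.8 µM, single dose; Schedule: 5 h incubation at 4 °C; Technique: time-resolved FRET; Evaluation: percent inhibition of TR-FRET ratio; Replication: one well per compound, singlicate testing.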
PG9 binder = small molecules binding HIV-1 gp120 antibody PG9; TR-FRET gp120-PG9 antibody binding; AID 624416; hit rate 0.43% among 360,000; inhibition, % at 6.7 µM; in the data active means inhibition above about 8.5%
NR2E3 ag-2 = agonists of human NR2E3 nuclear receptor. Q9Y5X4. CHO-S Gal4-NCOR/VP16-NR2E3 two-hybrid, luciferase. inhibition of corepressor binding, % at 3.98 µM. hit rate 0.35% among 360,000;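 active means inhibition above the mean of all tested compounds plus 3 SD, cut at about 70% in these data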;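 further: higher means lower luciferase signal from less NR2E3 corepressor binding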
NR2E3 ag conf = NR2E3 agonism confirmed in two-hybrid assay; shares compounds with NR2E3 ag-2; CHO-S mammalian two-hybrid NR2E3-NCOR, luciferase luminescence; inhibition, % at 3.98 µM; hit rate 51% among 2,300;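 active means average inhibition above a cutoff equal to the mean inhibition of all tested compounds plus one SD, cut at about 70% in these data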
GAL4-VP16 luc = GAL4-VP16 reporter inhibition in NR2E3 agonist counterscreen; CHO-S GAL4-VP16 luciferase reporter, luminescence; shares compounds with NR2E3 ag-2; hit rate 29% among 2,300; inhibition, % at 3.98 µM;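 active means mean inhibition above a cutoff equal to the average over all tested compounds plus one standard deviation, cut at about 70% in these data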;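 further: luciferase from a UAS reporter driven by GAL4-VP16 transactivation; higher means less reporter light so more repression of VP16 activity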
Numbers stand for hits; – = inactive; · = not tested or not shown.

SMILES	rCAG RNA binder	Rev-erbA mod	NR2E3 ag-1	PG9 binder	NR2E3 ag-2	NR2E3 ag conf	GAL4-VP16 luc
CCOc1ccc(Nc2ccc([N+](=O)[O-])c3nonc23)cc1	–	–	–	–	–	·	·
Cc1ccc(C(=O)NC2CCCc3c2cnn3-c2ccc(F)cc2F)cn1 (stereo not given)	–	–	–	–	100	95	79
O=C(Nc1ccc(O)c(-c2nc3ccccc3s2)c1)c1cc(=O)c2ccccc2o1	–	–	–	–	–	·	·
COC(=O)C[C@@H]1C=C[C@@H](NC(=O)C2CCC2)[C@@H](CO)O1	–	–	·	–	·	·	·
O=[N+]([O-])c1ccc(Cl)c(S(=O)(=O)Nc2ccc(-c3ccc(N4CCOCC4)nn3)cc2)c1	–	–	–	–	–	·	·
Cc1ccc(NC(=O)CSc2nnnn2-c2ccc3c(c2)OCO3)cc1C	–	–	–	–	91	100	–
CCC(c1nnnn1-c1c(C)cccc1C)N1CCN(c2ccc(C(F)(F)F)cc2[N+](=O)[O-])CC1 (stereo not given)	·	·	·	·	–	–	–
O=S(=O)(c1cc(C(F)(F)F)ccc1Cl)N1CCN(c2ncnc3ccccc23)CC1	–	–	·	–	98.8	95.0	85.8
COCCNC(=O)C1(C)CCCN(C(=O)c2ccc(F)cc2Cl)C1 (stereo not given)	–	–	·	–	–	·	·
COc1ccccc1C(=O)N1CCN(CCNC(=O)C(=O)Nc2ccc(Br)c(C)c2)CC1	–	–	–	–	–	–	–
CCC(C)(C)C(=O)O[C@H]1C[C@@H](C)C=C2C=C[C@H](C)[C@H](CC[C@@H]3C[C@@H](O)CC(=O)O3)[C@H]21	–	–	–	–	–	86	–
Cc1cc(N2CCN(C(=O)c3cccs3)CC2)c(F)cc1[N+](=O)[O-]	–	–	–	–	79	82	–
C/C=C(/C)C(=O)OC1CC(C)(C)C[C@H]2C3=CC[C@@H]4[C@@]5(C)CCC(O[C@@H]6O[C@@H](C(=O)O)[C@@H](O)C(O[C@@H]7OC[C@H](O)[C@@H](O)[C@@H]7O[C@@H]7OC(CO)C(O)[C@@H](O)[C@@H]7O)C6O[C@@H]6OC(CO)C(O)C(O)C6O)[C@@](C)(CO)[C@@H]5CC[C@]4(C)[C@]3(C)CC(O)[C@@]12CO (stereo not given in full)	·	·	·	·	–	–	–
CSc1ccccc1C(=O)OCC(=O)N1CCCCCC1	–	–	·	–	–	·	·
Cc1ccccc1S(=O)(=O)N1C[C@H]2CON(C)[C@H]2C[C@H]1c1cccc(-c2ccc(C#N)cc2)c1	–	–	·	–	–	·	·
CCCCOCC1CN(CCCC)S(=O)(=O)c2c(cccc2N2CCCC2)O1 (stereo not given)	–	–	·	–	·	·	·
CC(C)(C)n1nnnc1C(c1ccccc1)N1CCN(C(=O)C2CCCO2)CC1 (stereo not given)	–	–	·	–	–	·	·
O=C(NCCCSc1ccccc1)c1cc(Cl)ccc1O	–	–	·	–	78	99	87
COc1cccc(N2CCN(C(=O)c3ccc(CS(=O)c4ccccc4Cl)o3)CC2)c1 (stereo not given)	–	–	–	–	–	–	–
C=CCC1(CC=C)CCCN1C(=O)c1cc(COc2ccc(C)nc2)on1	–	–	–	–	98.9	97.1	79.7
CCOC(=O)c1c(NC(=O)C2C3C=CC(C3)C2C(=O)O)sc2c1CCC(C)C2 (stereo not given)	–	–	–	–	–	·	·
Cc1ccc(-n2c(SCC(=O)Nc3cc(S(=O)(=O)N4CCOCC4)ccc3Cl)nc3ccccc3c2=O)cc1	–	–	–	–	–	·	·
Cc1ccc2c(c1)cc(CN(C(=O)N1CCOCC1)C1CCCC1)c1nnnn12	–	–	–	–	–	·	·
CN(CC(=O)Nc1cccc(F)c1)C(=O)c1ccc(N2CCCC2)c([N+](=O)[O-])c1	–	–	–	–	–	–	–
CC(C)COc1ccc(S(=O)(=O)NNC(=O)c2cc3ccccc3o2)cc1	–	–	–	–	74.9	75.7	–
SMILES	rCAG RNA binder	Rev-erbA mod	NR2E3 ag-1	PG9 binder	NR2E3 ag-2	NR2E3 ag conf	GAL4-VP16 luc
CC[C@@H]1CCC[C@@H](O)[C@@H](C)C(=O)O[C@H](C)[C@@H](C)C/C=C(C)/C(OC)=C\C(=O)N(C)C([C@@H](C)CC)C(=O)N(C)[C@@H](C(C)C)C(=O)N(C)[C@@H](COC)C(=O)N2CCC[C@H]2C(=O)N(C)[C@@H](C(C)C)C(=O)N2CCC[C@H]2C(=O)O1 (stereo not given in full)	–	–	·	–	97	98	91
Cc1ccc(OCC(=O)Nc2ccc3c(c2)OCCO3)cc1C	–	–	–	–	–	–	–
Cn1nc(C(=O)OCC(=O)Nc2ccc(SC(F)F)cc2)c2ccccc2c1=O	–	–	·	–	–	·	·
O=C(NNC(=O)c1cccc(S(=O)(=O)N2CCc3ccccc32)c1)c1ccccc1	–	–	·	–	–	80.2	70.8
CCc1ccc(S(=O)(=O)/N=C2\C=C(Nc3ccc(O)cc3)C(=O)c3ccccc32)cc1	·	·	–	·	113.0	99.9	100.5
NC(=O)c1cc(Cc2ccccc2)sc1NC(=O)c1ccco1	–	–	–	–	–	·	·
NC(=O)c1nn(-c2ccccc2)nc1NC(=O)CSc1nnnn1-c1ccc(Cl)cc1	–	–	–	–	92	97	–
NC(=O)N/N=C/c1ccc(N2CCOCC2)s1	–	–	–	–	–	·	·
O=C(NCCc1cn2ccccc2n1)c1cc(COc2ccc3ncccc3c2)on1	–	–	–	–	–	–	–
NC(=O)c1ccc(NS(=O)(=O)c2ccc(S(=O)(=O)N3CCCC3)cc2)cc1	–	–	·	–	–	·	·
COc1ccc(CNC(=O)c2[nH]c(C(F)(F)F)nc2-c2ccccc2)cc1OC	–	–	·	–	–	·	·
CCCCn1nnnc1C1(C)CCC(=O)N1CCc1ccccc1F (stereo not given)	–	–	·	–	–	·	·
Cc1ncc(C(O)c2ccc(N(C)C)cc2)n1Cc1ccccc1 (stereo not given)	–	–	·	–	–	·	·
O=C(c1cc(COc2ccc3ncccc3c2)on1)N1CCCCCC1	–	–	–	–	71.4	95.2	75.9
COc1ccccc1N1CCN(C(=O)c2cc3sccc3n2C)CC1	–	–	–	–	–	·	·
CSCc1cc(N(C)c2ccccc2)nc(-c2ccccn2)n1	–	–	–	–	109	–	–
CNC(=S)Nc1cccc(-c2cnc3ccccc3n2)c1	–	–	–	–	–	·	·
CN1CCC(CC(C(=O)N2CCCC2)(c2ccccc2)c2ccccc2)C1 (stereo not given)	–	–	·	–	–	·	·
O=C1C(Nc2ccc(O)cc2)=C/C(=N/S(=O)(=O)c2cccs2)c2ccccc21	–	–	·	–	103.3	100.4	99.4
COc1ccc(OC)c(Nc2nc(-c3c(C)nc4ncccn34)cs2)c1	–	–	–	–	–	–	–
Cc1ccc(OCc2cc(C(=O)NC3CCCCC3)no2)cn1	–	–	–	–	82.7	–	–
COc1cc(/C=N/Nc2nc(Nc3ccccc3)nc(-n3nc(C)cc3C)n2)cc(OC)c1OC	–	–	–	–	–	–	–
CC(=O)Oc1c(C)cc(Cl)cc1C(=O)Nc1ccc([N+](=O)[O-])cc1Cl	–	–	–	–	83	99	73
Nc1nnnn1/N=C/C(Br)=C/c1ccccc1	–	–	–	–	–	–	–
Cc1cc(C)c(C)c(S(=O)(=O)N2CCN(c3ncnc4ccccc34)CC2)c1C	–	–	–	–	–	88.8	–
CN(CC(=O)Nc1ccccc1Cl)C(=O)c1cccc(S(=O)(=O)N2CCN(c3ccccc3)CC2)c1	–	–	·	–	–	82.3	–
O=C(NCCCCCCNC(=O)c1ccccc1O)c1ccccc1O	–	–	–	–	–	88	–
